Experimental data from ChEMBL document CHEMBL1125164, “Spiro hydantoin aldose reductase inhibitors derived from 8-aza-4-chromanones” (J Med Chem, 1990).

Experiments:
[1] = biological target: Aldo-keto reductase family 1 member B1 (Homo sapiens, UniProt P15121); assay: In vitro inhibitory activity against Aldose reductase isolated from human placenta
How it was run: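 Human placental aldose reductase, partially purified (homogenized in 0.1 M K phosphate pH 7.0 with 5 mM 2-mercaptoethanol). Assay: 50 mM K phosphate pH 7.1, 0.4 M ammonium sulfate, 0.067 mM NADPH, 1.0 mM dl-glyceraldehyde, 25 °C. NADPH oxidation followed at 340 nm over 10 min.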

Rattus norvegicus [2] = assay: Tested in vivo for ability to inhibit sorbitol formation in the lens of a streptozotocinized rat model after oral administration at the dose of 5.0 mg/Kg; type: functional; details: Lens of camera-type eye
How it was run: (§1)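 Rats made diabetic with streptozotocin 85 mg/kg iv at 0 h. Compound given by oral gavage at 4, 7 and 24 h. Lens sorbitol measured at 27 h. Reported as mean ± SEM percent inhibition of sorbitol accumulation versus untreated diabetic controls. Student's t test on absolute sorbitol levels.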

Rattus norvegicus [3] = assay: Tested in vivo for ability to inhibit sorbitol formation in the nerve of a streptozotocinized rat model after oral administration at the dose of 0.25 mg/Kg; type: functional
How it was run: (§2)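 Rats made diabetic with streptozotocin 85 mg/kg iv at 0 h. Compound given by oral gavage at 4, 7 and 24 h. Sciatic nerve sorbitol measured at 27 h. Reported as mean ± SEM percent inhibition of sorbitol accumulation versus untreated diabetic controls. Student's t test on absolute sorbitol levels.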

Rattus norvegicus [4] = assay: Tested in vivo for ability to inhibit sorbitol formation in the lens of a streptozotocinized rat model after oral administration at the dose of 0.25 mg/Kg; type: functional; details: Lens of camera-type eye; how it was run: as §1
Rattus norvegicus [5] = assay: Tested in vivo for ability to inhibit sorbitol formation in the nerve of a streptozotocinized rat model after oral administration at the dose of 5.0 mg/Kg; type: functional; how it was run: as §2
Rattus norvegicus [6] = assay: Tested in vivo for ability to inhibit sorbitol formation in the lens of a streptozotocinized rat model after oral administration at the dose of 1.0 mg/Kg; type: functional; details: Lens of camera-type eye; how it was run: as §1
Rattus norvegicus [7] = assay: Tested in vivo for ability to inhibit sorbitol formation in the nerve of a streptozotocinized rat model after oral administration at the dose of 1.0 mg/Kg; type: functional; how it was run: as §2
Rattus norvegicus [8] = assay: Tested in vivo for ability to inhibit sorbitol formation in the nerve of a streptozotocinizad rat model after oral administration at the dose of 1.0 mg/Kg; type: functional; how it was run: as §2
Rattus norvegicus [9] = assay: Tested in vivo for ability to inhibit sorbitol formation in the lens of a streptozotocinizad rat model after oral administration at the dose of 1.0 mg/Kg; type: functional; details: Lens of camera-type eye; how it was run: as §1
Rattus norvegicus [10] = assay: Tested in vivo for ability to inhibit sorbitol formation in the lens of a streptozotocinized rat model after oral administration at the dose of 1.0 mg/kg; type: functional; details: Lens of camera-type eye; how it was run: as §1
Rattus norvegicus [11] = assay: Tested in vivo for ability to inhibit sorbitol formation in the nerve of a streptozotocinized rat model after oral administration at the dose of 0.1 mg/Kg; type: functional; how it was run: as §2
Rattus norvegicus [12] = assay: Tested in vivo for ability to inhibit sorbitol formation in the nerve of a streptozotocinized rat model after oral administration at the dose of 0.5 mg/Kg; type: functional; how it was run: as §2
Rattus norvegicus [13] = assay: Tested in vivo for ability to inhibit sorbitol formation in the lens of a streptozotocinized rat model after oral administration at the dose of 0.1 mg/Kg; type: functional; details: Lens of camera-type eye; how it was run: as §1
Rattus norvegicus [14] = assay: Tested in vivo for ability to inhibit sorbitol formation in the lens of a streptozotocinized rat model after oral administration at the dose of 0.5 mg/Kg; type: functional; details: Lens of camera-type eye; how it was run: as §1
Rattus norvegicus [15] = assay: Tested in vivo for ability to inhibit sorbitol formation in the lens of a streptozotocinized rat model after oral administration at the dose of 1.5 mg/Kg; type: functional; details: Lens of camera-type eye; how it was run: as §1
Rattus norvegicus [16] = assay: Tested in vivo for ability to inhibit sorbitol formation in the nerve of a streptozotocinized rat model after oral administration at the dose of 0.15 mg/Kg; type: functional; how it was run: as §2
Rattus norvegicus [17] = assay: Tested in vivo for ability to inhibit sorbitol formation in the nerve of a streptozotocinized rat model after oral administration at the dose of 0.75 mg/kg; type: functional; how it was run: as §2
Rattus norvegicus [18] = assay: Tested in vivo for ability to inhibit sorbitol formation in the lens of a streptozotocinized rat model after oral administration at the dose of 0.15 mg/Kg; type: functional; details: Lens of camera-type eye; how it was run: as §1
Rattus norvegicus [19] = assay: Tested in vivo for ability to inhibit sorbitol formation in the lens of a streptozotocinized rat model after oral administration at the dose of 0.75 mg/Kg; type: functional; details: Lens of camera-type eye; how it was run: as §1
Rattus norvegicus [20] = assay: Tested in vivo for ability to inhibit sorbitol formation in the nerve of a streptozotocinized rat model after oral administration at the dose of 1.5 mg/Kg; type: functional; how it was run: as §2

Compound	IC50 [1] [nM]	inhibition in vivo at 1 mg/kg (Rattus norvegicus [6]) [%]	inhibition in vivo at 1 mg/kg (Rattus norvegicus [7]) [%]	further results
C[C@H]1C[C@@]2(NC(=O)NC2=O)c2cc(Cl)cnc2O1	3090	-10.6	-9.5	–
C[C@@H]1C[C@]2(NC(=O)NC2=O)c2cc(Cl)c[n+]([O-])c2O1	950	–	–	–
O=C1NC(=O)[C@@]2(CCOc3ncc(Cl)cc32)N1 (racemic)	6450	46.1	37	–
C[C@@H]1C[C@]2(NC(=O)NC2=O)c2cccnc2O1 (racemic)	7220	33.9	18.2	–
O=C1NC(=O)[C@@]2(CCOc3ccc(F)cc32)N1 [SORBINIL]	–	–	–	inhibition in vivo at 1.5 mg/kg (Rattus norvegicus [15]): 73.4%; inhibition in vivo at 0.15 mg/kg (Rattus norvegicus [16]): 29%; inhibition in vivo at 0.75 mg/kg (Rattus norvegicus [17]): 72.7%; inhibition in vivo at 0.15 mg/kg (Rattus norvegicus [18]): 12.3%; inhibition in vivo at 0.75 mg/kg (Rattus norvegicus [19]): 44.2%; inhibition in vivo at 1.5 mg/kg (Rattus norvegicus [20]): 90.9%
C[C@@H]1C[C@]2(NC(=O)NC2=O)c2cc(F)cnc2O1 (racemic)	1130	–	–	–

The next lines start with results.

IC50 [1] [nM]	Compound	inhibition in vivo at 1 mg/kg (Rattus norvegicus [6]) [%]	inhibition in vivo at 1 mg/kg (Rattus norvegicus [7]) [%]	further results
25	C[C@@H]1C[C@]2(NC(=O)NC2=O)c2cc(Cl)cnc2O1 (racemic; 14)	–	–	inhibition in vivo at 5 mg/kg (Rattus norvegicus [2]): 89%; inhibition in vivo at 0.25 mg/kg (Rattus norvegicus [3]): 38%; inhibition in vivo at 0.25 mg/kg (Rattus norvegicus [4]): 13%; inhibition in vivo at 5 mg/kg (Rattus norvegicus [5]): 98%
890	C[C@H]1C[C@]2(NC(=O)NC2=O)c2cc(Cl)cnc2O1 (racemic)	–	–	inhibition in vivo at 0.25 mg/kg (Rattus norvegicus [3]): 12.8%; inhibition in vivo at 0.25 mg/kg (Rattus norvegicus [4]): 31.8%
130	C[C@@H]1C[C@]2(NC(=O)NC2=O)c2cc(Cl)c[n+]([O-])c2O1 (racemic)	–	–	inhibition in vivo at 1 mg/kg (Rattus norvegicus [8]): 37.6%; inhibition in vivo at 1 mg/kg (Rattus norvegicus [9]): 19.9%
500	C[C@@H]1C[C@]2(NC(=O)NC2=O)c2cc(Br)cnc2O1 (racemic)	67.4	72.7	–
7.5	C[C@@H]1C[C@]2(NC(=O)NC2=O)c2cc(Cl)cnc2O1 (racemic; 16)	–	87.5	inhibition in vivo at 1 mg/kg (Rattus norvegicus [10]): 88.2%; inhibition in vivo at 0.1 mg/kg (Rattus norvegicus [11]): 8.7%; inhibition in vivo at 0.5 mg/kg (Rattus norvegicus [12]): 55.8%; inhibition in vivo at 0.1 mg/kg (Rattus norvegicus [13]): 13.8%; inhibition in vivo at 0.5 mg/kg (Rattus norvegicus [14]): 55.5%
